14 compounds from ChEMBL document CHEMBL3352008, “Dualsteric muscarinic antagonists--orthosteric binding pose controls allosteric subtype selectivity” (J Med Chem, 2014) can be followed below.

The structures appear in SMILES notation. Changes are numbered by the printed parent chain. Active and inactive are the calls of the source. The calls are words filed in the database; no cut-off is given here.

What all share (assay type): cell-based
Test [1] deals with Muscarinic acetylcholine receptor M2 (Homo sapiens, UniProt P08172, W422A). Description: Displacement of [3H]-NMS from human muscarinic M2 W422A mutant expressed in Flp-In-CHO cells by liquid scintillation counting. An outline of the steps:
(§1)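 Separated by rapid filtration, counted by liquid scintillation. Means ± SEM of 3−4 independent experiments in triplicate; unpaired two-tailed t test versus wild type.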

Test [2] has as its target T1, Muscarinic acetylcholine receptor M2 (Homo sapiens, UniProt P08172).
T1 sequence (P08172 whole entry): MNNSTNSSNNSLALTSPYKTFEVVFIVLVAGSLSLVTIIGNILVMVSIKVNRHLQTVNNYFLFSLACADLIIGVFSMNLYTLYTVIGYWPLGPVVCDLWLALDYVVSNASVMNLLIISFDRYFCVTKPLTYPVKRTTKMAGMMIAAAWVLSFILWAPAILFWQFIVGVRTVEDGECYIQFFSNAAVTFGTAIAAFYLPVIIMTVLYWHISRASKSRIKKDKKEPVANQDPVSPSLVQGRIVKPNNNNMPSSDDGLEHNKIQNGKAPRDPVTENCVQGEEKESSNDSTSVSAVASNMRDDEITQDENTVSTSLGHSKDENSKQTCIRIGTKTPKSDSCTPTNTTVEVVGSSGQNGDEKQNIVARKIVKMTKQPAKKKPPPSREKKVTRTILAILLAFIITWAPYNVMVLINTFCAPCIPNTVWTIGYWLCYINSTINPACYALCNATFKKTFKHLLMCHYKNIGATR
In words: (§2) Displacement of [3H]-NMS from wild-type human muscarinic M2 receptor expressed in Flp-In-CHO cells by liquid scintillation counting. The essentials: as §1

Test [3] deals with Muscarinic acetylcholine receptor M2 (Homo sapiens, UniProt P08172, Y104A). Description: (§3) Displacement of [3H]-NMS from human muscarinic M2 Y104A mutant expressed in Flp-In-CHO cells by liquid scintillation counting. An outline of the steps: (§4)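 Bound separated either by rapid filtration or, in some cases, by centrifugation at 21000g, 15 °C, 20 min. Pellet washed once, resuspended, counted by liquid scintillation. Triplicate determinations.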

Test [4] concerns the target Muscarinic acetylcholine receptor M2 (Homo sapiens, UniProt P08172, T423H/Y177Q). Description: (§5) Displacement of [3H]-NMS from human muscarinic M2 Y177Q/T423H mutant expressed in Flp-In-CHO cells by liquid scintillation counting. An outline of the steps: as §1
The target in test [5] is T2, Muscarinic acetylcholine receptor M5 (Homo sapiens, UniProt P08912).
T2 sequence (P08912 whole entry): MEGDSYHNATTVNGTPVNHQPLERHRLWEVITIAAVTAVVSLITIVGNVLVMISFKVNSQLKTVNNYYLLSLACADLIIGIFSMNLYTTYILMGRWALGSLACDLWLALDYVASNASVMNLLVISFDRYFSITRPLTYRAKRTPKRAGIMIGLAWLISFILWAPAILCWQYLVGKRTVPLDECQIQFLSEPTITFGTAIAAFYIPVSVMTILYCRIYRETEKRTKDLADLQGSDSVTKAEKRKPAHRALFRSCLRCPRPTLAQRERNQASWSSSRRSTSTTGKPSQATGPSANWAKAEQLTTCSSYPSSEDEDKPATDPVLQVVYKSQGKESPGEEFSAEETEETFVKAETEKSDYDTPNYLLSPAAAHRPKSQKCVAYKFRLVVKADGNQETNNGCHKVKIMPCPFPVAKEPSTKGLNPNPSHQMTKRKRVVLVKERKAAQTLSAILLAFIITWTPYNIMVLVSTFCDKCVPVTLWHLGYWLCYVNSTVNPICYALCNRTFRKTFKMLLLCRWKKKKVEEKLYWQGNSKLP
In words: (§6) Displacement of [3H]-NMS from wild-type human muscarinic M5 receptor expressed in CHO-K1 cells by liquid scintillation counting. An outline of the steps: as §1

In test [6] the target is Muscarinic acetylcholine receptor M2 (Homo sapiens, UniProt P08172, Y177Q). Description: (§7) Displacement of [3H]-NMS from human muscarinic M2 Y177Q mutant expressed in Flp-In-CHO cells by liquid scintillation counting. The essentials:
as §1
In general terms: Loss of bound radioactivity is the signal in a displacement assay; it reports binding, not function.

The target of test [7] is T3, Muscarinic acetylcholine receptor M5 (Homo sapiens) (UniProt P08912).
T3 sequence (whole entry): T2 sequence (P08912 whole entry)
The description is as §6. An outline of the steps: as §1

Test [8] addresses T4, Muscarinic acetylcholine receptor M2 (Homo sapiens) (UniProt P08172).
T4 sequence (whole entry): T1 sequence (P08172 whole entry)
The description is as §2. An outline of the steps: as §1

Test [9] has as its system T5, Muscarinic acetylcholine receptor M2 (Homo sapiens), P08172 [Y104A].
T5 sequence (whole entry): T1 sequence (P08172 whole entry) with Y104A
Described as §3. The essentials:
as §4

The subject of test [10] is T6, Muscarinic acetylcholine receptor M2 (Homo sapiens), P08172 [Y177Q,T423H].
T6 sequence (whole entry): T1 sequence (P08172 whole entry) with Y177Q, T423H
The test is described as §5. An outline of the steps: as §1

Test [11] deals with T4, Muscarinic acetylcholine receptor M2 (Homo sapiens). Description: Antagonist activity at wild-type human muscarinic M2 receptor expressed in Flp-In-CHO cells assessed as inhibition of acetylcholine-induced effect at 0.1 to 100 uM by time-course assay. An outline of the steps: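 DMR (label-free optical) in Flp-In-CHO cells stably expressing hM2, seeded 12500 cells/well, grown 20 h at 37 °C. Washed, rested 2 h at 28 °C in HBSS + 20 mM HEPES pH 7.0. Acetylcholine at maximally effective concentration, then antagonist; responses monitored 1 h. Representative experiment, n = 4, repeated at least twice on separate days.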

For test [12] the target is unchanged. In words: Antagonist activity at wild-type human muscarinic M2 receptor expressed in Flp-In-CHO cells assessed as inhibition of acetylcholine-induced effect at 100 uM in absence of atropine by time-course assay.
The target is the same in test [13]. Description: Antagonist activity at wild-type human muscarinic M2 receptor expressed in Flp-In-CHO cells assessed as inhibition of acetylcholine-induced effect at 0.01 to 100 uM by time-course assay. An outline of the steps:
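Label-free dynamic mass redistribution (Epic reader) in Flp-In-CHO cells stably expressing hM2, seeded at 12500 cells/well and grown 20 h at 37 °C to confluence. Cells washed and rested 2 h at 28 °C in HBSS with 20 mM HEPES, pH 7.0. DMR signal induced by a maximally effective acetylcholine concentration, antagonist then added and response followed over time. Representative experiment, n = 4, repeated at least twice on separate days.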

The test system of test [14] is T7, Muscarinic acetylcholine receptor M2 (Homo sapiens), P08172 [Y177Q].
T7 sequence (whole entry): T1 sequence (P08172 whole entry) with Y177Q
The test is described as §7. An outline of the steps:
as §1

Sequence of Muscarinic acetylcholine receptor M2 (Homo sapiens, UniProt P08172, Y177Q) (P08172 whole entry Y177Q): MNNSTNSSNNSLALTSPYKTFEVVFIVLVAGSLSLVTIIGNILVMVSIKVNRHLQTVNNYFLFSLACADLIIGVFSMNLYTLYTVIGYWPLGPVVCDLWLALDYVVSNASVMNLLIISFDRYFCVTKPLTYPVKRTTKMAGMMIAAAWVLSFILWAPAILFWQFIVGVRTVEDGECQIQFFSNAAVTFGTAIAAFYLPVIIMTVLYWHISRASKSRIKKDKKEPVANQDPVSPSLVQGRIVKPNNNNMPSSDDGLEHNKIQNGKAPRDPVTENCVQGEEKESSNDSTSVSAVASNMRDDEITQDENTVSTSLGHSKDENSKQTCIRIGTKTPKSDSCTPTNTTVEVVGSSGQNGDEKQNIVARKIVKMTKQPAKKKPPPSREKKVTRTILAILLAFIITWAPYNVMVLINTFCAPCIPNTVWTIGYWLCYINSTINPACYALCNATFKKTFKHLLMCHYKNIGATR
Sequence of Muscarinic acetylcholine receptor M2 (Homo sapiens, UniProt P08172, Y104A) (P08172 whole entry Y104A): as the sequence (P08172 whole entry Y177Q) above, with Y104A, Q177Y counted along it
Sequence of Muscarinic acetylcholine receptor M2 (Homo sapiens, UniProt P08172, W422A) (P08172 whole entry W422A): as the sequence (P08172 whole entry Y177Q) above, with Q177Y, W422A counted along it
Sequence of Muscarinic acetylcholine receptor M2 (Homo sapiens, UniProt P08172, T423H/Y177Q) (P08172 whole entry Y177Q/T423H): as the sequence (P08172 whole entry Y177Q) above, with T423H counted along it

`CC(C)(CN1C(=O)c2cccc3cccc(c23)C1=O)C[N+](C)(C)CCCCCC[N+](C)(C)CC#CCOC1=NOCC1`: the Ki (as a rule, the equilibrium dissociation constant of an inhibitor or competing ligand from its target) in test [1] was 19.5 nM; in test [2], 11.5 nM; in [3], 14.5 nM; in [4], 26.9 nM.

Turning to `C[N+](C)(C)CCCCCC[N+]1(C)[C@@H]2C[C@H](OC(=O)[C@H](CO)c3ccccc3)C[C@H]1[C@@H]1O[C@@H]12` (stereo not given in full), the Ki in [1] is 40.7 nM; in [5], 20.9 nM; in [2] it was 47.9 nM; in [3] it was 309 nM.

For `C[N+](C)(CCCCCC[N+]1(C)[C@@H]2C[C@H](OC(=O)[C@H](CO)c3ccccc3)C[C@H]1[C@@H]1O[C@@H]12)CCCN1C(=O)c2ccccc2C1=O` (stereo not given in full), the Ki in [1] is 6.92 nM; in test [5], 17 nM; in test [2] it was 8.13 nM; in test [3], 50.1 nM; in test [4], 7.08 nM; in test [6], 7.08 nM.

Regarding `C[N+]1(C)[C@@H]2CC[C@@H]1CC(OC(=O)C(CO)c1ccccc1)C2` (stereo not given in full), the Ki is 1.82 nM in test [2] and 11 nM in test [3].

As to `C[N+](C)(C)CC#CCOC1=NOCC1`, the Ki is 10 nM in test [1]; 120 nM in test [5]; 2.51 nM in test [2]; 257 nM in test [3]; 2.19 nM in [4]; 8.71 nM in [6].

`CC(C)(CN1C(=O)c2cccc3cccc(c23)C1=O)C[N+](C)(C)CCCCCC[N+]1(C)[C@@H]2C[C@H](OC(=O)[C@H](CO)c3ccccc3)C[C@H]1[C@@H]1O[C@@H]12` (stereo not given in full): the Ki in test [1] is 6.46 nM; in test [5], 5.5 nM; in test [2] it was 6.17 nM; in test [3], 132 nM; in test [4], 3.31 nM; in test [6] it was 8.91 nM.

On to `C[N+](C)(C)CCCCCC[N+](C)(C)CC#CCOC1=NOCC1`, for which the Ki in test [1] was 275 nM; in [5], 3980 nM; in [3], 1290 nM; in test [4], 64.6 nM; in [6], 91.2 nM.

`C[N+](C)(CCCCCC[N+](C)(C)CCCN1C(=O)c2ccccc2C1=O)CCCN1C(=O)c2ccccc2C1=O`: the pKA in [7] is 4.37; in [8] it was 6.55; in [9] it was 6.59; in [10], 5.47.

Take `CC(C)(CN1C(=O)c2cccc3cccc(c23)C1=O)C[N+](C)(C)CCCCCC[N+]1(C)[C@@H]2CC[C@@H]1CC(OC(=O)C(CO)c1ccccc1)C2` (relative stereo): the Ki was 21.4 nM in test [1]; 19.5 nM in [5]; 2.82 nM in [2]; 61.7 nM in test [3]; 2.82 nM in test [4]; 8.51 nM in [6]. Also, the inhibition entry in [11] is “Active”. Moreover, the inhibition result in test [12] is “inactive”.

On to `CN1[C@@H]2CC[C@H]1CC(OC(=O)[C@H](CO)c1ccccc1)C2` (stereo not given in full), for which, in test [13], the inhibition entry is “Active”.

Compound `CN(C)CC#CCOC1=NOCC1` gave a Ki in test [2] of 100 nM.

Take `C[N+](C)(CC#CCOC1=NOCC1)CCCCCC[N+](C)(C)CCCN1C(=O)c2ccccc2C1=O`: the Ki is 75.9 nM in test [1]; 30200 nM in test [5]; 91.2 nM in test [2]; 204 nM in [3]; 200 nM in test [4]; 275 nM in test [6].

Turning to `CC(C)(CN1C(=O)c2cccc3cccc(c23)C1=O)C[N+](C)(C)CCCCCC[N+](C)(C)CCCN1C(=O)c2ccccc2C1=O`, the pKA turned out to be 5.05 in test [7]; 7.7 in test [8]; 7.64 in test [9]; 5.82 in test [10]; 6.23 in test [14]. In test [13], the inhibition result is “Active”.

With `C[N+](C)(C)CCCCCC[N+]1(C)[C@@H]2CC[C@@H]1CC(OC(=O)C(CO)c1ccccc1)C2` (relative stereo), the Ki in test [1] is 55 nM; in test [5] it was 87.1 nM; in [2], 16.2 nM; in test [3], 151 nM; in test [4], 18.2 nM; in test [6] it was 18.6 nM.
